This note sets out measurements from ChEMBL document CHEMBL1133771, “Synthesis and pharmacological evaluation of new pyrazolidine-3, 5-diones as AT(1) angiotensin II receptor antagonists” (J Med Chem, 2000).

SMILES strings stand for the structures. Bounds are passed on as bounds.

The target of assay [1] is T1, Type-1 angiotensin II receptor (Homo sapiens, UniProt P30556).
T1 sequence (P30556 whole entry): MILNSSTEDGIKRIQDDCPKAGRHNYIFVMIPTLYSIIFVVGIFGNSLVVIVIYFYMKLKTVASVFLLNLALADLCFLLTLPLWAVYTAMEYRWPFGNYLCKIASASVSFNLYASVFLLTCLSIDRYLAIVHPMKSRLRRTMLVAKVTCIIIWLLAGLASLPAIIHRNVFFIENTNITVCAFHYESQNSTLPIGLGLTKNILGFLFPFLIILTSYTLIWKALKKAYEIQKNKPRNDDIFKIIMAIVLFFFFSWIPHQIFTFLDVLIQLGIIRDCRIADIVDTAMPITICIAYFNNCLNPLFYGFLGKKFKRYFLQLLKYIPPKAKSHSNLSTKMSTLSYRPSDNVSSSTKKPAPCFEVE
Nature of the assay: Binding affinity against AT1 in human hepatoma cell line, PLC-PRF-5. The procedure, abridged:
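Crude membranes from PLC-PRF human hepatoma cells were prepared by lysis in ice-cold Tris/HCl 50 mM, MgCl2 2 mM, pH 7.4, then spun at 30000g. 100 µg protein was incubated 1 h at 25 °C with 3 nM [3H]AII. Nonspecific binding was taken with 1 µM losartan. Compounds were tested at 10-10–10-5 M, with filtration and scintillation counting.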

Assay [2] concerns the target T2, Angiotensin II receptor (Homo sapiens, UniProt P30556+P50052).
T2 sequence (P30556 whole entry): T1 sequence (P30556 whole entry)
T2 sequence (P50052 whole entry): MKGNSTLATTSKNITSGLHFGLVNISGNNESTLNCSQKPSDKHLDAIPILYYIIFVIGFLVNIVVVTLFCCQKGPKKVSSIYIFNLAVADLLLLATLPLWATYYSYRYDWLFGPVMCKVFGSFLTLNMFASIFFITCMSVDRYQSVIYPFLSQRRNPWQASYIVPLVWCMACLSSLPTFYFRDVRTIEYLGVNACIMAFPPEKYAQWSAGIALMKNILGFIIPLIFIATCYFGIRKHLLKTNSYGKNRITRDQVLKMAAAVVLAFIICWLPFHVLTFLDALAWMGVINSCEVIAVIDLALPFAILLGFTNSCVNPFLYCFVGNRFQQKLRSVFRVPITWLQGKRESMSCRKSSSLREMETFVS
As to the kind of experiment: (§1) In vitro antagonist activity, Inhibition of angiotensin II (50 nM) mediated increase in cytosolic [Ca2+] conc. in PLC-PRF-5 cells. Type of assay: functional, cell-based. The procedure, abridged:
(§2)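 PLC-PRF-5 cells were preincubated with compound, then stimulated with 50 nM angiotensin II. The rise in intracellular cytosolic Ca2+ concentration was measured, and inhibition of that rise is given as IC50.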

Assay [3] can be described thus: as §1. Particulars: Homo sapiens. The format is functional, cell-based. The procedure, abridged: as §2

In general, Ki refers to a measure of affinity in units of concentration, obtained from inhibition or displacement. A higher Ki goes with a looser hold on the target. By IC50 is commonly meant the point on the concentration scale where inhibition reaches its midpoint. Low readings indicate inhibition by little substance, high ones a need for much substance.

On to `Cc1ccc(N2C(=O)C3(CCCC3)C(=O)N2Cc2ccc(-c3ccccc3-c3nn[nH]n3)cc2)cc1`, for which the Ki in assay [1] came to 381 nM.
For `CCCN1C(=O)C2(CCCC2)C(=O)N1Cc1ccc(-c2ccccc2S(=O)(=O)NC(=O)c2ccccc2)cc1`, in assay [1], the affinity corresponds to a Ki of 40 nM. The IC50 in assay [2] came to 52 nM.
In the same order, the values of `CCCCN1C(=O)C(C)(C)C(=O)N1Cc1ccc(-c2ccccc2S(=O)(=O)NC(=O)c2ccccc2)cc1` are 42 nM and 26 nM.
In assay [1], `CCCCN1C(=O)C2(CCCC2)C(=O)N1Cc1ccc(-c2ccccc2S(=O)(=O)NC(C)(C)C)cc1` yielded a Ki above 10000 nM.
On the same count and under the same terms, the result for `CCCCN1C(=O)C2(CCCC2)C(=O)N1Cc1ccc(-c2ccccc2C#N)cc1` reads above 10000 nM; that for `CCCCN1C(=O)C2(CCCC2)C(=O)N1Cc1ccc(-c2ccccc2C(=O)O)cc1`, 3160 nM.
`CCCCCN1C(=O)C2(CCCC2)C(=O)N1Cc1ccc(-c2ccccc2S(=O)(=O)NC(=O)c2ccccc2)cc1` registered an inhibitory constant (Ki) in assay [1] of 25 nM. In assay [2], this compound came in with an IC50 of 28 nM.
Turning to `CCCCN1C(=O)C2(CCCC2)C(=O)N1Cc1ccc(NC(=O)c2ccccc2C(=O)O)cc1`, in assay [1], the inhibition constant (Ki) is 398 nM.
Still for that read-out and setting: the same measure for `CCCCN1C(=O)C2(CCCC2)C(=O)N1Cc1ccc(-c2ccccc2)cc1`: above 10000 nM.
For `CCCCC(=O)NS(=O)(=O)c1ccccc1-c1ccc(CN2C(=O)C3(CCCC3)C(=O)N2CCCC)cc1`, in assay [1], the affinity corresponds to a Ki of 13 nM. The same compound registered an IC50 in assay [2] of 15 nM.
Compound `CCCCN1C(=O)C(C)(CCCC)C(=O)N1Cc1ccc(-c2ccccc2S(=O)(=O)NC(=O)c2ccccc2)cc1` (configuration not stated) gave an inhibition constant (Ki) in assay [1] of 32 nM. In assay [3], inhibition was half-maximal at 33 nM (IC50).
In turn, `CCCCN1C(=O)C2(CCCC2)C(=O)N1Cc1ccc(-c2ccccc2S(=O)(=O)NC(=O)NC2CCCCC2)cc1` registered a Ki in assay [1] of 32 nM. Moreover, in assay [2], the IC50 is 38 nM.
Turning to `O=C1N(Cc2ccc(-c3ccccc3-c3nn[nH]n3)cc2)N(c2ccccc2)C(=O)C12CCCC2`, in assay [2], the concentration for half-maximal inhibition (IC50) came to 89 nM.
For the compound `CCCCN1C(=O)C2(CCCC2)C(=O)N1Cc1ccc(-c2ccccc2-c2nn[nH]n2)cc1`, affinity in assay [1] was put at a Ki of 25 nM. The compound also gave a 50% inhibitory concentration (IC50) in assay [2] of 22 nM.
With `CCCCN1C(=O)C2(CCCC2)C(=O)N1Cc1ccc(-c2ccccc2S(=O)(=O)NC(=O)c2ccccc2)cc1`, the affinity in assay [1], expressed as Ki, was 10 nM. The compound further yielded a 50% inhibitory concentration (IC50) in assay [2] of 12 nM.
`O=C1N(Cc2ccccc2)N(Cc2ccc(-c3ccccc3-c3nn[nH]n3)cc2)C(=O)C12CCCC2`: the Ki in assay [1] was 402 nM.
Same read-out and setting: the result for `CCCCN1C(=O)C2(CCCC2)C(=O)N1Cc1ccc(-c2ccccc2S(N)(=O)=O)cc1` reads above 10000 nM; that for `CCCCN1C(=O)C2(CCCC2)C(=O)N1Cc1ccc(C(=O)Nc2cccc(C(=O)O)c2)cc1`, above 10000 nM.
Same read-out and setting: the same measure for `CCCCN1C(=O)C2(CCCC2)C(=O)N1Cc1ccc(C(=O)Nc2ccccc2C(=O)O)cc1`: 2000 nM.
